Values belong to the compound of their own block, whether it stands above or below them.
Assays:
[1] = Relative Lipophilicity measured by reversed-phase high performance thin-layer chromatography (RP-HPTLC); type: physicochemical
Method in brief: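 Reversed-phase TLC; plates dried 105 °C, 1 h; mobile phase acetone/water 2:1 (v/v); 1 µL of 3 mg/mL CHCl3 solution spotted; five runs with varied placement; mean Rf converted via Rm = log[(1/Rf) - 1].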

[2] = Evaluated for anticonvulsant property in DBA/2 mice against Locomotion assessed by Rotarod test (ip administration); type: functional, Mus musculus
Method in brief: (§1)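 Rotarod (3-cm diameter, 8 rpm): trained mice in groups of 10 tested 30 min after ip dosing; failure to stay on for 2 min = impairment. TD50 by Litchfield-Wilcoxon, at least 32 animals per value.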

Mus musculus = experiment: Anticonvulsant activity was determined when tested at 15 min from intraperitoneal administration; type: functional; conditions: ip, 0.25 h
[3] = Therapeutic index is the ratio between TD50 and ED50 (from the clonic phase of the audiogenic seizures); ND means not detectable
Method in brief: (§2)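 Therapeutic index = TD50 (rotarod, ip) divided by ED50 for clonic phase of audiogenic seizures in DBA/2 mice; both by Litchfield-Wilcoxon, at least 32 animals each.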

[4] = Evaluated for anticonvulsant property in DBA/2 mice against Audiogenic seizures during clonic phase (ip administration); ranges from [39.2-81.1]; type: functional; conditions: Mus musculus
Method in brief: (§3)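 DBA/2 mice, genetically sound-susceptible (8-12 g, 22-25 days old, either sex), groups of 10; drug ip in 50% DMSO/50% saline (0.1 mL/10 g), auditory stimulation 30 min later; latency and incidence of clonic and tonic phases scored; ED50 via Litchfield-Wilcoxon, at least 32 animals per value.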

[5] = Evaluated for anticonvulsant property in DBA/2 mice against Audiogenic seizures during tonic phase (ip administration); ranges from [32.5-57.4]; type: functional; conditions: Mus musculus; method in brief: as §3
[6] = Evaluated for anticonvulsant property in DBA/2 mice against Audiogenic seizures during clonic phase (ip administration); value ranges from 60.3-91.0; type: functional; conditions: Mus musculus; method in brief: as §3
[7] = Evaluated for anticonvulsant property in DBA/2 mice against Audiogenic seizures during tonic phase (ip administration); value ranges from 41.3-82.3; type: functional; conditions: Mus musculus; method in brief: as §3
[8] = Evaluated for anticonvulsant property in Swiss mice against MES induced seizures; value ranges from 62.4 - 92.1; type: functional; conditions: Mus musculus
[9] = Evaluated for anticonvulsant property in Swiss mice against PTZ induced seizures; value ranges from 72.2 - 114; type: functional; conditions: Mus musculus
Method in brief: (§4)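 Male Swiss mice given drug ip (50% DMSO/50% saline) 45 min before sc PTZ at CD97 (85 mg/kg); watched 30 min; protection = no clonic spasm lasting at least 5 s; ED50 by Litchfield-Wilcoxon.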

[10] = Evaluated for anticonvulsant property in DBA/2 mice against AMPA induced seizures during clonic phase; value ranges from 13.8-37.2; type: functional; conditions: Mus musculus
[11] = Evaluated for anticonvulsant property in DBA/2 mice against AMPA induced seizures during tonic phase; value ranges from 11.4-28.7; type: functional; conditions: Mus musculus
[12] = Evaluated for anticonvulsant property in DBA/2 mice against Audiogenic seizures during clonic phase (ip administration); value ranges from 11.8-22.0; type: functional; conditions: Mus musculus; method in brief: as §3
[13] = Evaluated for anticonvulsant property in DBA/2 mice against Audiogenic seizures during tonic phase (ip administration); value ranges from 8.67-11.93; type: functional; conditions: Mus musculus; method in brief: as §3
[14] = Evaluated for anticonvulsant property in DBA/2 mice against audiogenic Seizures after pretreatment with Aniracetam during clonic phase, *p<0.01; value ranges from 20.5-71.9; type: functional; conditions: Mus musculus
[15] = Evaluated for anticonvulsant property in DBA/2 mice against audiogenic Seizures after pretreatment with Aniracetam during tonic phase, *p<0.01; value ranges from 12.7-45.5; type: functional; conditions: Mus musculus
[16] = Evaluated for anticonvulsant property in DBA/2 mice against Locomotion assessed by Rotarod test (ip administration); value ranges from 46.2-99.8; type: functional, Mus musculus; method in brief: as §1
[17] = Evaluated for anticonvulsant property in Swiss mice against MES induced seizures; ranges from [18.6-51.0]; type: functional; conditions: Mus musculus
[18] = Evaluated for anticonvulsant property in Swiss mice against PTZ induced seizures; value ranges from 41.5-78.8; type: functional; conditions: Mus musculus; method in brief: as §4
[19] = Therapeutic index is the ratio between TD50 and ED50 (from the clonic phase of the audiogenic seizures); conditions: read-out: TI; method in brief: as §2
[20] = Evaluated for anticonvulsant property in DBA/2 mice against Audiogenic seizures during tonic phase (ip administration); value ranges from 41.5-78.8; type: functional; conditions: Mus musculus; method in brief: as §3
[21] = Evaluated for anticonvulsant property in DBA/2 mice against Audiogenic seizures during clonic phase (ip administration); value ranges from 46.0-132; type: functional; conditions: Mus musculus; method in brief: as §3
[22] = Evaluated for anticonvulsant property in DBA/2 mice against Locomotion assessed by Rotarod test (ip administration); value ranges from 34-77.8; type: functional, Mus musculus; method in brief: as §1
[23] = Evaluated for anticonvulsant property in DBA/2 mice against Locomotion assessed by Rotarod test (ip administration); value ranges from 73.8-206; type: functional, Mus musculus; method in brief: as §1
[24] = Evaluated for anticonvulsant property in Swiss mice against PTZ induced seizures; value ranges from 51.8-113; type: functional; conditions: Mus musculus; method in brief: as §4
[25] = Evaluated for anticonvulsant property in Swiss mice against MES induced seizures; ranges from [45.6-80.3]; type: functional; conditions: Mus musculus
[26] = Evaluated for anticonvulsant property in DBA/2 mice against Audiogenic seizures during tonic phase (ip administration); value ranges from 15.4-49.4; conditions: Mus musculus
[27] = Evaluated for anticonvulsant property in DBA/2 mice against Audiogenic seizures during clonic phase (ip administration); value ranges from 32.5-61.2; conditions: Mus musculus
[28] = Evaluated for anticonvulsant property in DBA/2 mice against Audiogenic seizures during clonic phase (ip administration); value ranges from 10.5-38.2; type: functional; conditions: Mus musculus; method in brief: as §3
[29] = Evaluated for anticonvulsant property in DBA/2 mice against Audiogenic seizures during tonic phase (ip administration); value ranges from 8.04-21.3; type: functional; conditions: Mus musculus; method in brief: as §3
[30] = Evaluated for anticonvulsant property in Swiss mice against PTZ induced seizures; value ranges from 43.8-79.1; type: functional; conditions: Mus musculus; method in brief: as §4
[31] = Evaluated for anticonvulsant property in Swiss mice against MES induced seizures; value ranges from 26.8-45.8; type: functional; conditions: Mus musculus
[32] = Evaluated for anticonvulsant property in DBA/2 mice against Locomotion assessed by Rotarod test (ip administration); value ranges from 59.4-99.3; type: functional, Mus musculus; method in brief: as §1
[33] = Evaluated for anticonvulsant property in DBA/2 mice against AMPA induced seizures during clonic phase; value ranges from 27.5-64.3; type: functional; conditions: Mus musculus
[34] = Evaluated for anticonvulsant property in DBA/2 mice against AMPA induced seizures during tonic phase; value ranges from 20.6-50.3; type: functional; conditions: Mus musculus
[35] = Evaluated for anticonvulsant property in DBA/2 mice against Audiogenic seizures during clonic phase (ip administration); value ranges from 16.3-[…]; type: functional; conditions: Mus musculus; method in brief: as §3
[36] = Evaluated for anticonvulsant property in DBA/2 mice against Audiogenic seizures during tonic phase (ip administration); value ranges from 14.3-31.9; type: functional; conditions: Mus musculus; method in brief: as §3
[37] = Evaluated for anticonvulsant property in DBA/2 mice against audiogenic Seizures after pretreatment with Aniracetam during clonic phase; value ranges from 28.3-91.5; type: functional; conditions: Mus musculus
[38] = Evaluated for anticonvulsant property in DBA/2 mice against audiogenic Seizures after pretreatment with Aniracetam during tonic phase, *p<0.01; value ranges from 23.5-62.7; type: functional; conditions: Mus musculus
[39] = Evaluated for anticonvulsant property in DBA/2 mice against Locomotion assessed by Rotarod test (ip administration); value ranges from 65.1-126; type: functional, Mus musculus; method in brief: as §1
[40] = Evaluated for anticonvulsant property in Swiss mice against MES induced seizures; value ranges from 33.5-56.0; type: functional; conditions: Mus musculus
[41] = Evaluated for anticonvulsant property in Swiss mice against PTZ induced seizures; value ranges from 45.6-80.3; type: functional; conditions: Mus musculus; method in brief: as §4
[42] = Evaluated for anticonvulsant property in DBA/2 mice against Locomotion assessed by Rotarod test (ip administration); value ranges from 87.3-231; type: functional, Mus musculus; method in brief: as §1
[43] = Evaluated for anticonvulsant property in DBA/2 mice against Audiogenic seizures during clonic phase (ip administration); value ranges from 26.0-44.2; type: functional; conditions: Mus musculus; method in brief: as §3

Structure (SMILES): COc1cc2c(cc1OC)C(c1ccc(N)cc1)=NNC(=O)C2
Rm [1]: -0.647 | TD50 [2]: 56.8 µM/kg | ED50 (Mus musculus): > 50 µmol/kg

Structure (SMILES): COc1cc2c(cc1OC)C(c1cccc([N+](=O)[O-])c1)=NNC(=O)C2
Rm [1]: -0.181 | TD50 [2]: >150 µM/kg | TI [3]: Not detectable

Structure (SMILES): COc1cc2c(cc1OC)C(c1cccc([N+](=O)[O-])c1)=Nn1c(O)nnc1C2
Rm [1]: -0.402 | TD50 [2]: >150 µM/kg | ED50 [4]: 56.4 µmol/kg | ED50 [5]: 43.2 µmol/kg

Structure (SMILES): COc1cc2c(cc1OC)C(c1ccc([N+](=O)[O-])cc1)=Nn1c(O)nnc1C2
Rm [1]: -0.368 | TD50 [2]: >150 µM/kg | ED50 [6]: 74.1 µmol/kg | ED50 [7]: 58.3 µmol/kg | ED50 [8]: 75.8 µmol/kg | ED50 [9]: 90.7 µmol/kg

Structure (SMILES): CC1=NN=C(c2ccc(N)cc2)c2cc3c(cc2C1)OCO3 [GYKI-52466]
Rm [1]: -0.368

Structure (SMILES): COc1cc2c(cc1OC)C(c1ccccc1)=NNC(=O)C2
Rm [1]: -0.28 | TD50 [42]: 142 µM/kg | ED50 [43]: 33.9 µmol/kg

More lines, main results first:

Rm [1]: -0.837
Structure (SMILES): COc1cc2c(cc1OC)C(c1ccc(N)cc1)=Nn1c(O)nnc1C2
ED50 [10]: 22.1 µmol/kg | ED50 [11]: 18.1 µmol/kg | ED50 [12]: 16.1 µmol/kg | ED50 [13]: 10.2 µmol/kg | ED50 [14]: 38.4 µmol/kg | ED50 [15]: 24.1 µmol/kg | TD50 [16]: 65.8 µM/kg | ED50 [17]: 30.8 µmol/kg | ED50 [18]: 57.2 µmol/kg | ED50 (Mus musculus): 27.8 µmol/kg | selectivity ratio [19]: 4

Rm [1]: -0.28
Structure (SMILES): COc1cc2c(cc1OC)C(c1ccc(F)cc1)=NNC(=O)C2
ED50 [20]: 57.2 µmol/kg | TD50 [2]: >150 µM/kg | ED50 [21]: 78 µmol/kg

Rm [1]: -0.619
Structure (SMILES): COc1cc2c(cc1OC)C(c1cccc(N)c1)=NNC(=O)C2
TD50 [22]: 51.5 µM/kg

Rm [1]: -0.508
Structure (SMILES): COc1cc2c(cc1OC)C(c1ccccc1)=Nn1c(O)nnc1C2
TD50 [23]: 123 µM/kg | ED50 [24]: 76.5 µmol/kg | ED50 [25]: 60.5 µmol/kg | selectivity ratio [19]: 2.8 | ED50 [26]: 27.5 µmol/kg | ED50 [27]: 44.6 µmol/kg

Rm [1]: -0.145
Structure (SMILES): COc1cc2c(cc1OC)C(c1ccc([N+](=O)[O-])cc1)=NNC(=O)C2
TD50 [2]: >150 µM/kg | TI [3]: Not detectable

Rm [1]: -0.74
Structure (SMILES): COc1cc2c(cc1OC)C(c1cccc(N)c1)=Nn1c(O)nnc1C2
ED50 [28]: 20.1 µmol/kg | ED50 [29]: 13.1 µmol/kg | ED50 [30]: 58.9 µmol/kg | ED50 [31]: 35.1 µmol/kg | TD50 [32]: 76.8 µM/kg | selectivity ratio [19]: 3.8

Rm [1]: -0.402
Structure (SMILES): COc1cc2c(cc1OC)C(c1ccc(F)cc1)=Nn1c(O)nnc1C2
ED50 [33]: 42.1 µmol/kg | ED50 [34]: 32.2 µmol/kg | ED50 [35]: 32.1 µmol/kg | ED50 [36]: 21.8 µmol/kg | ED50 [37]: 50.9 µmol/kg | ED50 [38]: 38.4 µmol/kg | TD50 [39]: 90.6 µM/kg | ED50 [40]: 43.4 µmol/kg | ED50 [41]: 60.5 µmol/kg | selectivity ratio [19]: 2.8

From ChEMBL document CHEMBL1133552, “Synthesis and evaluation of pharmacological and pharmacokinetic properties of 11H-[1,2,4]triazolo[4,5-c][2,3]benzodiazepin-3(2H)-ones” (J Med Chem, 2000)
